Screening data (PubChem)
Compounds with a hit are over-represented: about 2% of the library has one in this group of screens.
CCR6 antag: antagonists of human CCR6 receptor; P51684; CHO-K1 CCR6 PathHunter beta-arrestin, luminescence, CCL20-stimulated; inhibition, % at 20 µM; 0.49% of 340,000 active; AID 493098;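 active means compounds whose inhibition of the agonist-driven luminescence signal at 20 µM reaches about 50%, limit read from the data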;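 further: cells stimulated with CCL20 at 14 nM final; plate controls were DMSO with CCL20 for no effect and DMSO without agonist for full effect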
APJ antagonist: antagonists of human APJ apelin receptor; P35414; CHO-K1 APJ beta-arrestin complementation, luminescence; inhibition, % at 20 µM; 0.32% of 330,000 active;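 active means inhibition above about 40% at 20 µM, limit read from the data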;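 further: cells challenged with 10 nM apelin-13 agonist together with compound; plate controls were apelin-13 plus DMSO wells for no effect and DMSO wells lacking apelin-13 for full effect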
APJ agonist: agonists of human APJ apelin receptor; P35414; 0.11% of 330,000 active; activation, % at 20 µM; AID 2520; CHO-K1 APJ PathHunter beta-arrestin, luminescence; 0% DMSO wells, 100% apelin;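 active means activation more than six SD over the plate average, tested at 20 µM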;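 further: 0% = DMSO alone and 100% = apelin-13 at 10 nM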
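assay system = CHO-K1 APJ beta-arrestin complementation cell line | input = cell density 1000 per well | dosing = compound 20 µM once, DMSO 1% | timing = compound 90 min 25 °C, reagent 1 h | measured by = luminescence from split beta-galactosidase complementation, Galacton Star/Emerald II substrate | read-out basis = APJ agonist activity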
EBI2 block: EBI2 (human) antagonism; AID 651636; P32249; inhibition, % at 5 µM; 0.81% of 360,000 active; EBI2 beta-arrestin recruitment, luminescence, 7a,25-OHC stimulated; in the data active means inhibition above about 38%;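 further: enzyme fragment complementation signal reports receptor beta-arrestin coupling in cells; 0% = agonist plus DMSO wells and 100% = wells without agonist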
CXCR6 block: CXCR6 (human) receptor inhibition | O00574 | CHO-K1 PathHunter CXCR6 beta-arrestin, luminescence | inhibition, % at 20 µM | 0.36% of 360,000 active | AID 602244; in the data active means inhibition above about 34%, passing the limit was not always enough;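 further: antagonist mode with CXCL16 agonist at 10 nM final; 0% = 10 nM CXCL16 with DMSO and 100% = unstimulated wells without agonist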
Target sequence (O00574 whole entry, looked up): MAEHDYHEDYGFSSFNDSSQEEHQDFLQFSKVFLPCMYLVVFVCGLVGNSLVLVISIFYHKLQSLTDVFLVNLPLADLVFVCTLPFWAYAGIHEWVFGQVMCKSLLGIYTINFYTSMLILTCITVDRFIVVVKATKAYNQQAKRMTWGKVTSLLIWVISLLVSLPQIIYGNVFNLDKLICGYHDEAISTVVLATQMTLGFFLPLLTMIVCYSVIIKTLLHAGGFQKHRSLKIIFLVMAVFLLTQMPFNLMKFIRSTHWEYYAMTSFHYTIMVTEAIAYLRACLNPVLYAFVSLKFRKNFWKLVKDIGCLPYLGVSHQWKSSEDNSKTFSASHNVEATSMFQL
FXN GAA850 act: frataxin GAA850 promoter activation | 0.56% of 360,000 active | AID 540364 | activation, % at 6 µM | HEK293 lucGAA850 FXN promoter luciferase reporter, 24 h; percent of 10 µM SAHA response;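 active means activation above the average of all compounds screened plus 3 SD, cutoff fixed separately per campaign, cut at about 7.5% in these data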;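 further: 0% = DMSO wells and 100% = 10 µM SAHA wells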
The depositor's hits bear a star; · = no result shown.

SMILES	CCR6 antag	APJ antagonist	APJ agonist	EBI2 block	CXCR6 block	FXN GAA850 act
CCOc1ccccc1C=NNC(=O)c1cccc2ccccc12	14	·	·	1	7	2
CCOP(=O)(OCC)C(C#N)=C1SCN(c2ccc(Cl)cc2)CS1	82*	20	-1	2	28	-2
C=CCn1c(SCc2ccc(F)cc2)nc2c1c(=O)[nH]c(=O)n2C	1	2	-4	-7	10	23*
Nc1ccccc1Sc1nc2ccccc2[nH]1	-7	-5	2	64*	-13	2
CC(=O)OC(C)C1C2=C(C(=O)CC1(C)O)C(=O)c1c(ccc(-c3ccc4c(c3O)C(=O)C3=C(C4=O)C(C(C)OC(C)=O)C(C)(O)CC3=O)c1O)C2=O (centres undefined)	52*	·	·	-9	29	0
C[C@@H]1CN([C@H](C)CO)C(=O)c2cc(Br)cnc2O[C@H]1CN(C)C(=O)Cc1ccccc1	·	·	·	-2	0	2
CCCCC[C@H](C)N1C[C@@H](COCc2ccccc2)Oc2cc(N3CC[C@@H](O)C3)ccc2S1(=O)=O	·	·	·	9	3	·
O=C(Nc1ccc(-c2nc3ccccc3[nH]2)cc1)c1ccco1	-4	-28	9	-1	-5	8.6*
COc1ccc2c(c1)c1ccc3c(c1n2C)C(=O)C=CC3=O	106*	44*	-1	0	79*	1
O=C1Nc2ccc(Br)cc2C1=C1CCCCC1	-4	-5	1	-9	-2	-2
COc1ccc(CCC(=O)N/N=C/c2ccc3c(c2)OCO3)cc1	3	7	-2	-4	-2	-2
COc1ccc(-c2cc(C(=O)N3CCN(C(c4ccccc4)c4ccccc4)CC3)no2)cc1OC	8	-12	-4	32	2	4
O=C(N/N=C/c1ccc(Cl)cc1)c1ccc2nc[nH]c2c1	·	·	·	-1	-3	0
Cc1ccc(NC(=O)C2(C)CCN2Cc2cccc3c2OCO3)cc1O (centres undefined)	·	·	·	3	-4	-5
CC(C)(C)NC(=O)C(c1ccc(C(F)(F)F)cc1)n1c(=O)c(-c2cc3ccccc3[nH]2)nc2ccccc21 (centres undefined)	·	·	·	10	·	·
Clc1ccc(-c2cn3c(n2)-c2ccccc2C3)cc1Cl	6	-9	-3	57*	0	4
O=C(CSc1nnc(CNc2ccc(F)cc2)o1)N1c2ccccc2Sc2ccccc21	0	-5	1	43	-4	-4
C[C@@]12C(=O)N(c3cccc(F)c3)C(=O)N1[C@H](c1ccc(F)cc1)[C@@H]1C(=O)N(C3CCCCC3)C(=O)[C@@H]12	-17	0	0	3	-5	14*
CCOC(=O)C1=C(CSc2nc(CC)c(C)cc2C#N)OC(N)=C(C#N)C1c1ccccc1 (centres undefined)	17	11	-1	15	0	1
Cc1cccc(/C=N/n2c(-c3cc(-c4ccccc4)n[nH]3)n[nH]c2=S)c1	4	-26	-2	0	-2	5
O=C(NC(=S)Nc1ccccc1N1CCOCC1)c1ccc(-c2ccccc2F)o1	27	20	-8	29	17	3
COc1ccc(C)cc1NC(=O)COC(=O)C1CCN(C(=O)c2ccc(Cl)cc2)CC1	2	15	-1	17	-6	1
O=S(=O)(Nc1cccc2ncccc12)c1cccs1	88*	88*	-14	60*	79*	-17
N=c1n(Cc2ccc(Cl)cc2)c2ccccc2n1CC(O)COc1ccccc1 (centres undefined)	-3	-6	15*	-4	-21	-6
CN1CCN(C(=O)c2ccc(OCCOc3ccccc3)cc2)CC1	15	9	-2	-8	4	4
SMILES	CCR6 antag	APJ antagonist	APJ agonist	EBI2 block	CXCR6 block	FXN GAA850 act
CN(CC(=O)Nc1cccc(F)c1)C(=O)CCN1C(=O)C2CC=CCC2C1=O (centres undefined)	11	-10	-3	-6	-2	0
CCc1ccc(NC(=O)c2ccc3c(c2)C(=O)N(Cc2ccco2)C3=O)cc1	4	7	-3	84*	7	1
CCO[C@@H]1OC(C(=O)N2CCN(Cc3ccc4c(c3)OCO4)CC2)=C[C@H](c2ccc(Br)cc2)[C@H]1CCCO	51*	-3	-12	29	36	0
COc1cccc(C(c2nnnn2C2CCCC2)N2CCN(C/C=C/c3ccccc3)CC2)c1OC (centres undefined)	·	·	·	15	14	·
Nc1ccc(C(=O)N/N=C\c2cc(N=Nc3cccc4ccccc34)ccc2O)cc1	59*	31	-5	10	28	-12
Cc1ccc(SCc2nc3ccccc3n2CC(=O)Nc2ccc(Cl)cc2)cc1	-12	13	-5	27	2	-3
Cc1cc2c(C)nc(N/N=C/c3ccc([N+](=O)[O-])cc3)nc2o1	108*	·	·	1	4	2
CC(C)C(OC(=O)c1oc2ccccc2c1CSC1CCCCC1)C(=O)NC(N)=O (centres undefined)	·	-7	-4	·	·	·
c1cc2c(cc1C1CCCCC1)c1c3n2CCCNC3CCC1 (centres undefined)	71*	-4	0	-17	4	0
c1ccc(C(c2nnnn2Cc2ccco2)N2CCN(c3nc4ccccc4s3)CC2)cc1 (centres undefined)	19	7	-3	36*	5	-4
CC1=CC(=O)C(Sc2ccc(C)cc2)=CC1=O	·	·	·	35	92*	3
O=C(Nc1ccc2ccccc2c1)C(c1ccc(C(F)(F)F)cc1)n1c(=O)c(-c2cc3ccccc3[nH]2)nc2ccccc21 (centres undefined)	·	·	·	-7	·	·
O=C(Nc1ccc(Oc2c(F)c(F)c(F)c(F)c2F)cc1)OC1CCN2Cc3ccccc3N=C12 (centres undefined)	-2	-2	7	44*	3	2
COc1ccc(N2C(=O)C(Cl)=C(Oc3cccc(OC)c3)C2=O)cc1	97*	3	-2	13	32	2
CC1OC2CC(=O)OC2C2=C1C(=O)c1c(O)cccc1C2=O (centres undefined)	·	·	·	-28	79*	-17
Cn1c2ccccc2c2ccc3c(c21)C(=O)C=CC3=O	109*	·	·	-36	70*	-1
CSc1ccc(C(=O)/C=C/c2ccc(N)cc2)cc1	2	1	-2	10	7	5
CC1(C)Cc2c(ccc3ccccc23)/C(=C/C(=O)N2CCCCC2)N1	64*	16	-9	24	28	2
O=C(COC(=O)c1ccccc1C(=O)c1ccc(Cl)c([N+](=O)[O-])c1)NC1CCCCCC1	16	36	5	53*	10	-7
COC(=O)[C@]12CCCCC=C1N(Cc1ccc(Cl)cc1Cl)C(=O)[C@H](CC(=O)NCCc1ccccc1OC)C2	·	·	·	24	15	·
O=C(CCl)c1ccc2c(c1)CCN2C(=O)C1CCCCC1	53*	31	-1	-8	31	6
CN1CCS/C1=C\C=C1/SC(=S)N(CC(=O)O)C1=O	32	·	·	11	21	1
COc1ccc(/C(N)=N/OC(=O)C2CCCCC2)cc1OC	6	-6	9	-3	-1	9.0*
COc1ccc(CN2CN(c3ccc(Cl)cc3)C(=O)N(n3cnnc3)C2)cc1	-16	24	-5	-4	44*	0
